This passage reports Ki and Ratio results from ChEMBL document CHEMBL1127024, “Synthetic and computer-assisted analysis of the structural requirements for selective, high-affinity ligand binding to diazepam-insensitive benzodiazepine receptors” (J Med Chem, 1993).

Assay type in all cases: protein-complex assay
Test [1] has as its target GABA-A receptor; anion channel. The test is described as follows: Binding affinity for Diazepam insensitive (DI) isoform of the benzodiazepine (Bz) binding site on GABAA receptors. In a few lines:
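Adult male Sprague-Dawley rat cerebellar membranes (~100 µg; homogenised in 50 mM Tris-citrate pH 7.8, washed by repeated 20000g spins at 4 °C). Incubated 60 min at 0-4 °C, GF/B filtration, scintillation counting. Duplicate assays; Ki.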

The target of test [2] is GABA-A receptor; anion channel. The test is described as follows: Binding affinity for Diazepam sensitive (DS) isoform of the benzodiazepine (Bz) binding site on GABAA receptors.
For test [3], the target named is GABA-A receptor; anion channel (Rattus norvegicus) (UniProt O09028+P15431+P18506+P18508+P19969+P20236+P23574+P23576+P28471+P28473+P30191+P62813+P63079+P63138+Q91ZM7+Q9ES14). Briefly: Ratio of binding affinity against DI Bz receptor to that of DS Bz receptor.

What is called Ki is the dissociation constant of the complex between target and ligand, obtained from inhibition or displacement. Low values mean tighter binding, high ones weaker binding. As to `CCOC(=O)c1ncn2c1[C@H]1CCCN1C(=O)c1ccccc1-2`, the inhibition constant Ki in test [1] was > 1000 nM; in test [2], > 100 nM.

Take `CCOC(=O)c1ncn2c1C1CCCN1C(=O)c1c(Cl)cccc1-2` (centres undefined): the Ki in test [1] was 68.8 nM; in test [2] it was 0.2 nM. For the same molecule, the Ratio in test [3] was found to be 344.

As for `CCOC(=O)c1ncn2c1CN(Cc1ccccc1)C(=O)c1ccccc1-2`, the Ki in test [1] was found to be 112 nM; in test [2] it was 1.5 nM. In test [3], the Ratio is 75.

In the case of `Cc1nnc(-c2ncn3c2CN(Cc2ccccc2)C(=O)c2ccccc2-3)o1`, the Ki in test [1] is > 10000 nM; in test [2] it was 1210 nM.

As for `CC(C)(C)OC(=O)c1ncn2c1C1CCN1C(=O)c1cc(F)ccc1-2` (centres undefined), the Ki in test [1] worked out at 16.9 nM; in test [2] it was 1.8 nM. Further, the Ratio in test [3] is 9.

As to `CCOC(=O)c1ncn2c1CN(C)C(=O)c1c(F)cccc1-2`, the values for the Ki in test [1] and in test [2] were 102 nM and 0.8 nM, respectively. Besides, in test [3], the Ratio was 128.

Consider `CCOC(=O)c1ncn2c1CN(C)C(=O)c1ccc(Cl)cc1-2`, for which the figures for the Ki in test [1] and in test [2] were > 10000 nM and > 1000 nM, respectively.

Take `Cc1noc(-c2ncn3c2CN(Cc2ccccc2)C(=O)c2c(Cl)cccc2-3)n1`: the Ratio in test [3] turned out to be 101. The molecule further gave a Ki in test [2] of 7.5 nM.

Take `CCOC(=O)c1ncn2c1CN(Cc1ccccc1)C(=O)c1c(Cl)cccc1-2`: the Ki is 20.2 nM in test [1] and 0.4 nM in test [2]. Moreover, in test [3], the Ratio came out at 51.

As to `COc1cccc2c1C(=O)N1CCCC1c1c(C(=O)OC(C)(C)C)ncn1-2` (centres undefined), the Ki in test [1] came out at 259 nM; in test [2], 5.1 nM. Also, the Ratio in test [3] is 51.

With `CN1Cc2c(C(=O)OCC3CC3)ncn2-c2ccc(Cl)cc2C1=O`, the Ratio in test [3] was found to be 4.1.

With `COC(=O)c1ncn2c1CN(C)C(=O)c1sccc1-2`, the Ratio in test [3] came to 58.

With `Cc1noc(-c2ncn3c2CN(Cc2ccccc2)C(=O)c2ccccc2-3)n1`, the Ki in test [1] is > 10000 nM; in test [2], 907 nM.

Turning to `CCCOC(=O)c1ncn2c1CN=C(c1ccccc1Cl)c1cc(Cl)ccc1-2`, the figures for the Ki in test [1] and in test [2] were 1020 nM and 1.9 nM, respectively. Further, the Ratio in test [3] was 539.

`CCOC(=O)c1ncn2c1CN(C)C(=O)c1ccccc1-2`: the Ratio in test [3] came out at 165.

As for `CCOC(=O)c1ncn2c1C1CCN1C(=O)c1c(Cl)cccc1-2` (centres undefined), the Ki is 34 nM in test [1] and 0.2 nM in test [2]. For the same molecule, the Ratio in test [3] stood at 170.

In test [1], `COC(=O)c1ncn2c1CN(C)C(=O)c1ccccc1-2` displayed a Ki of 1410 nM. Besides, the Ratio in test [3] amounted to 224.

Regarding `C=CCN1Cc2c(C(=O)OCC)ncn2-c2ccccc2C1=O`, the Ki in test [1] amounted to 1130 nM; in test [2] it was 39.2 nM. For the same molecule, the Ratio in test [3] came out at 29.

On to `CN1Cc2c(C(=O)OC(C)(C)C)ncn2-c2ccc(Cl)cc2C1=O`, for which the Ratio in test [3] amounted to 0.4.

Take `CCC(CC)OC(=O)c1ncn2c1CN(C)C(=O)c1cc(Cl)ccc1-2`: the Ratio in test [3] came out at 4.6.

With `CCOC(=O)c1ncn2c1CN(Cc1ccccc1)C(=O)c1cc(Cl)ccc1-2`, the Ki in test [1] turned out to be 10.9 nM; in test [2] it was 13.7 nM. For the same molecule, the Ratio in test [3] stood at 0.8.

With `CCOC(=O)c1ncn2c1CN(C)C(=O)c1cccc(Cl)c1-2`, the Ki in test [1] was > 10000 nM; in test [2], > 1000 nM.

As for `O=C(OCC1CC1)c1ncn2c1C1CCCN1C(=O)c1cc(Cl)ccc1-2` (centres undefined), the Ki in test [1] amounted to 81 nM; in test [2] it was 378 nM. The Ratio in test [3] is 0.22.

As to `Cc1nnc2n1-c1ccc(Cl)cc1C(c1ccccc1Cl)=NC2` [TRIAZOLAM], the Ki in test [1] came out at 2090 nM; in test [2], 0.8 nM. Besides, the Ratio in test [3] came out at 2610.

As for `CC(C)(C)OC(=O)c1ncn2c1C1CCCN1C(=O)c1c(Br)cccc1-2` (centres undefined), the Ki is 10 nM in test [1] and 0.5 nM in test [2]. Moreover, the Ratio in test [3] was determined as 20.

Turning to `CN1Cc2c(C(=O)OC(C)(C)C)ncn2-c2ccsc2C1=O`, the Ratio in test [3] was found to be 13.

With `CC(C)(C)OC(=O)c1ncn2c1C1CCCN1C(=O)c1cc(Cl)ccc1-2` (centres undefined), the Ki was 26.8 nM in test [1] and 65.2 nM in test [2]. Besides, in test [3], the Ratio is 0.4.

On to `CCCOC(=O)c1ncn2c1CN(C)C(=O)c1sccc1-2`, for which the Ratio in test [3] amounted to 27.

For the molecule `CCc1cccc2c1C(=O)N1CCCC1c1c(C(=O)OC(C)(C)C)ncn1-2` (centres undefined), the Ki in test [1] was 164 nM; in test [2], 1 nM. Moreover, the Ratio in test [3] was found to be 164.

On to `CC(C)(C)OC(=O)c1ncn2c1C1CCN1C(=O)c1c(Cl)cccc1-2` (centres undefined), for which the Ratio in test [3] stood at 14. The molecule further showed a Ki in test [2] of 1.1 nM.

With `CN1Cc2c(C(=O)OCC(C)(C)C)ncn2-c2ccc(Cl)cc2C1=O`, the Ratio in test [3] is 0.67.

As for `CC(C)(C)OC(=O)c1ncn2c1C1CCCN1C(=O)c1c-2ccc(F)c1Cl` (centres undefined), the Ki in test [1] was 23.6 nM; in test [2] it was 1 nM. The Ratio in test [3] amounted to 24.

Turning to `CCCOC(=O)c1ncn2c1CN(C)C(=O)c1cc(Cl)ccc1-2`, the Ratio in test [3] worked out at 1.3.

`CN1Cc2c(C(=O)OCCC(C)(C)C)ncn2-c2ccc(Cl)cc2C1=O`: the Ki in test [1] is > 1000 nM.

For `CN1Cc2c(C(=O)OC(C)(C)C)ncn2-c2ccccc2C1=O`, the Ratio in test [3] came out at 19.2.

With `CCOC(=O)c1ncn2c1C1CCCN1C(=O)c1cc(Cl)ccc1-2` (centres undefined), the Ratio in test [3] came out at 0.7.

For `CCCOC(=O)c1nc(C)n2c1CN=C(c1ccccc1Cl)c1cc(Cl)ccc1-2`, the affinity in test [2] corresponds to a Ki of 2.2 nM.

Turning to `CCOC(=O)c1ncn2c1CN(C)C(=O)c1c(Cl)cccc1-2` [SARMAZENIL], the Ki in test [1] was found to be 20 nM; in test [2], 0.2 nM. Moreover, in test [3], the Ratio was 100.

With `Cc1noc(-c2ncn3c2CN(Cc2ccccc2)C(=O)c2cc(Cl)ccc2-3)n1`, the Ki in test [1] came out at 115 nM; in test [2], 88.4 nM. Further, the Ratio in test [3] was 1.3.

As to `O=C(OC1CCCCC1)c1ncn2c1C1CCCN1C(=O)c1cc(Cl)ccc1-2` (centres undefined), the Ki turned out to be 165 nM in test [1] and 391 nM in test [2]. In test [3], the Ratio was found to be 0.42.

As to `CC(C)OC(=O)c1ncn2c1CN(C)C(=O)c1cc(Cl)ccc1-2`, the Ratio in test [3] was determined as 0.8.

For the molecule `CCOC(=O)c1ncn2c1[C@@H]1CCCN1C(=O)c1ccccc1-2`, in test [3], the Ratio worked out at 50.

For `COC(=O)c1ncn2c1CN(C)C(=O)c1cc(F)ccc1-2` [FLUMAZENIL METHYLESTER], the figures for the Ki in test [1] and in test [2] were 239 nM and 3.1 nM, respectively. Moreover, the Ratio in test [3] was determined as 77.

For `O=C(OCC1CC1)c1ncn2c1C1CCN1C(=O)c1c(Cl)cccc1-2` (centres undefined), the Ki in test [1] came to 55 nM; in test [2] it was 0.1 nM. For the same molecule, the Ratio in test [3] is 554.
